Results taken from PubChem BioAssay.
Activity calls are given as the source filed them.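 How the source made its calls, unless noted: active means Her2 level under about 52% in both replicate screens, with viability over 70% of control (limit read from the data); inconclusive means Her2 under the limit in one screen only, or viability under 70%; inactive means Her2 level above the set limit.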

Assays:
[1] = reducers of endogenous Her2 protein level, primary screen, SKBR3 breast tumor cells, AlphaScreen, ATP viability (AID 461); settings: 18-24 h, measured here: SKBR3 viability, ATP luminescence, at 10 µM;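 on Her2 level: lower value means less Her2 protein in the cells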;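 on viability: percent of carrier control wells set as 100% viability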
[2] = target: Receptor tyrosine-protein kinase erbB-2 (Homo sapiens) (UniProt P04626); test: as above; settings: 18-24 h, at 10 µM, stronger effect = lower value
[3] = SK-BR-3 cell growth inhibitors, pilot screen, 24 h, human (AID 572;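 active means viability at or below 10% of carrier control in both of two separate runs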;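 further: compound exposure lasted between 18 and 24 h rather than exactly 24 h; 100% = carrier-treated control wells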); settings: SK-BR-3 viability, CellTiter-Glo luminescence, at 10 µM, stronger effect = lower value
[4] = HUVEC growth inhibition – cell-based, human, primary screen (AID 575;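 active means viability at or below 30% in both replicate assays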;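 further: 100% = median of untreated cell wells with 0.1% DMSO on each plate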); settings: HUVEC proliferation, CellTiter-Glo luminescence, 72 h; at 10 µM; stronger effect = lower value
In short: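 system = HUVEC primary cells | amount = 1250 cells/well | buffer or medium = supplemented EBM, 2% fetal bovine serum | dosing = single-point 10 µM, DMSO 0.1% final | times = 72 h compound incubation | detection = CTG luminescence | read-out = % viability relative to median vehicle-well signal on each plate | control set = vehicle and MePR control wells | format = collagen-coated 384-well format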

[5] = growth inhibitors of H69AR lung tumor, primary screen, human, duplicate replicates (AID 580;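 active means viability at or under a set limit in both replicates, limit being median viability minus 3 SD, cut at about 48% in these data, passing the limit was not always enough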;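 further: 100% = mean luminescence of untreated wells and 0% = no signal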); settings: H69AR lung tumor cells viability, ATP luminescence, 72 h; at 10 µM; stronger effect = lower value
[6] = reversal of MRP1-mediated doxorubicin resistance, pilot screen, H69AR cells, doxorubicin co-treatment (AID 601;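 active means viability loss from added drug above about 55%, and viability with drug at most 40%, in both replicates, limit read from the data, passing the limit was not always enough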); settings: CellTiter-Glo, 72 h, at 10 µM; for differential viability (reversal): stronger effect = higher value
[7] = 384-well plate pilot, post-Golgi transport modulator project, inhibition of yeast transport mutant growth (AID 636; in the data active means inhibition above about 31%); settings: absorbance 615 nm, about 18 h, stronger effect = higher value
[8] = growth suppression of yeast trafficking mutant, preliminary HTS, modulators of trafficking downstream of Golgi apparatus project, 1536-format plate, OD 615 nm (AID 637; in the data active means inhibition above about 30%); settings: yeast transport mutant growth, absorbance 615 nm, 18 h; stronger effect = higher value
[9] = H69AR cells + 2 uM doxorubicin, measured here: viability with 2 uM doxorubicin, stronger effect = lower value
[10] = H69AR cells, compound alone cytotoxicity

Sequence of Receptor tyrosine-protein kinase erbB-2 (Homo sapiens) (P04626 whole entry, looked up): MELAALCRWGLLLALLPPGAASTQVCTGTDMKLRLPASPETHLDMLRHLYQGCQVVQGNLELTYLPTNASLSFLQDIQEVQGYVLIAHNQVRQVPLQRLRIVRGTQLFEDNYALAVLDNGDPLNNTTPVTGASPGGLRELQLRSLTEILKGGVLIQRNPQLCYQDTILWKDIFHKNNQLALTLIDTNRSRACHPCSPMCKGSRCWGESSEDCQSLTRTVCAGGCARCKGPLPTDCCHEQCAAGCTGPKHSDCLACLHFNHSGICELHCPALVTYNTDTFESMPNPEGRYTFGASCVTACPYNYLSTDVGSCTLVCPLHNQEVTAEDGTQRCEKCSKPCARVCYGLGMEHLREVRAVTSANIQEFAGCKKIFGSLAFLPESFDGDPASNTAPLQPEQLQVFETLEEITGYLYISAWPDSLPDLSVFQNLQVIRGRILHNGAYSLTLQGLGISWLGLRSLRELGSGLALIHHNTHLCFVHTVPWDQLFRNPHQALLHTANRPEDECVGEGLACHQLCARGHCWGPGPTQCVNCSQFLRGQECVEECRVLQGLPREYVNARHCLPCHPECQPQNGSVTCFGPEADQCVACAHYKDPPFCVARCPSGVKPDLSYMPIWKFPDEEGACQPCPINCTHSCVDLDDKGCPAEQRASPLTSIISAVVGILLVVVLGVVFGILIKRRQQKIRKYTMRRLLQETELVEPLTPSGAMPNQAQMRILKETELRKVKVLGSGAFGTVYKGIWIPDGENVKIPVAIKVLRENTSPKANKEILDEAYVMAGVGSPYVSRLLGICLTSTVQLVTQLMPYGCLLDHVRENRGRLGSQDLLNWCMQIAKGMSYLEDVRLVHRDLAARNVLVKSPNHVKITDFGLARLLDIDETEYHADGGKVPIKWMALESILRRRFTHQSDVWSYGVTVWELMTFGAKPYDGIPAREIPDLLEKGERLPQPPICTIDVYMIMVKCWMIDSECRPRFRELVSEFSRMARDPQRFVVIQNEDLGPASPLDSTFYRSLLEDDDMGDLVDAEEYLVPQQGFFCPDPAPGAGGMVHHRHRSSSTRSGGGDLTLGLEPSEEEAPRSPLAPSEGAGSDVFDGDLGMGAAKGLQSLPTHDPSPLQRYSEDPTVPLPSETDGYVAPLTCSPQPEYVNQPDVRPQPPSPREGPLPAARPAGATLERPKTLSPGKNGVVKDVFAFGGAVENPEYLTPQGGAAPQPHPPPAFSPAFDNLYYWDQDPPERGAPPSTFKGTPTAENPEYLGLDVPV

Row | Compound | viability [1] | Her2 level [2] | viability [3] | viability [4] | viability [5] | differential viability (reversal) ([6]; H69AR cells + 2 uM doxorubicin) | viability [6, 9] | viability [6, 10] | inhibition [7] | inhibition [8]
1 | CC(NS(=O)(=O)c1ccccc1)C(c1cccs1)N1CCN(C)CC1 (stereo not given) | 93.5% | 79.5% (inactive) | 93.5% (inactive) | 81.1% (inactive) | 94.5% (inactive) | 15% (inactive) | 79.4% | 94.5% | -5% (inactive) | -6.83% (inactive)
2 | Cc1cccc(NC(=O)CCN2CCN(C/C=C/c3ccccc3)CC2)c1 | 87.5% | 84.5% (inactive) | 87.5% (inactive) | 66% (inactive) | 86.3% (inactive) | -9.71% (inactive) | 96.1% | 86.3% | -2.53% (inactive) | 3.23% (inactive)
3 | COC(=O)C1=C(C)NC(C)=C(C(=O)OC)C1c1cc2cc(C)ccc2[nH]c1=O | 103% | 66% (inactive) | 103% (inactive) | 84.6% (inactive) | 79.4% (inactive) | 6.74% (inactive) | 72.6% | 79.4% | -3.29% (inactive) | 3.45% (inactive)
4 | C=CCN1C(=O)C2(C(C#N)=C(N)Oc3n[nH]c(CCC)c32)c2ccccc21 (stereo not given) | 108% | 103% (inactive) | 108% (inactive) | 100% (inactive) | 87.8% (inactive) | 2.95% (inactive) | 84.8% | 87.8% | -4.55% (inactive) | 0% (inactive)
5 | CCN1CCN(CCCNC(=O)c2cn(CCOC)c(=O)c3c2c2ccccc2n3C)CC1 | 121% | 122% (inactive) | 121% (inactive) | 96.4% (inactive) | 97.2% (inactive) | 6.88% (inactive) | 90.3% | 97.2% | -2.11% (inactive) | -3.82% (inactive)
6 | NC(=O)C1(N2CCCCC2)CCN(C2CC(=O)N(Cc3cccs3)C2=O)CC1 (stereo not given) | 112% | 103% (inactive) | 112% (inactive) | 101% (inactive) | 98% (inactive) | 6.76% (inactive) | 91.3% | 98% | -4.74% (inactive) | -0.48% (inactive)
7 | Cc1cc(C)n(-c2cc(N3CCOCC3)nc(-c3ccccc3)n2)n1 | 85% | 104% (inactive) | 85% (inactive) | 75.7% (inactive) | 73.6% (inactive) | -7.4% (inactive) | 81% | 73.6% | -5.79% (inactive) | 4.17% (inactive)
8 | COCc1cc(C)c2c(N)c(C#N)sc2n1 | 88% | 100% (inactive) | 88% (inactive) | 91.5% (inactive) | 99.6% (inactive) | 15.3% (inactive) | 84.3% | 99.6% | -1.32% (inactive) | -2.55% (inactive)
9 | CS(=O)(=O)N1CCCC(C(=O)NCCCN2CCC(Cc3ccccc3)CC2)C1 (stereo not given) | 108% | 115% (inactive) | 108% (inactive) | 101% (inactive) | 103% (inactive) | 0.23% (inactive) | 103% | 103% | 2.6% (inactive) | -5.56% (inactive)
10 | COc1cc(-c2nnc(SCc3c(F)cccc3Cl)o2)cc(OC)c1OC | 70.5% | 103% (inactive) | 70.5% (inactive) | 68.5% (inactive) | 85.2% (inactive) | 3.85% (inactive) | 81.3% | 85.2% | -4.19% (inactive) | -4.1% (inactive)
11 | Cc1ccc(-c2nn3c(=O)c(C)nnc3s2)cc1 | 112% | 112% (inactive) | 112% (inactive) | 112% (inactive) | 104% (inactive) | 12.8% (inactive) | 90.9% | 104% | -2.97% (inactive) | -5% (inactive)
12 | COc1ccc(CCNC(=O)CC2COc3ccccc3O2)cc1OC (stereo not given) | 102% | 93% (inactive) | 102% (inactive) | 100% (inactive) | 85.4% (inactive) | 4.62% (inactive) | 80.8% | 85.4% | -4.67% (inactive) | 8.36% (inactive)
13 | O=C(O)[C@@H]1CCCN1c1ncnc2sc3c(c12)CCC3 | 128% | 100% (inactive) | 128% (inactive) | 98.3% (inactive) | 106% (inactive) | 3.99% (inactive) | 102% | 106% | -6.8% (inactive) | 0.32% (inactive)
14 | CSC1=C(C#N)C(c2ccc(Cl)cc2)C2=C(CC(C)(C)CC2=O)N1 (stereo not given) | 102% | 95% (inactive) | 102% (inactive) | 72.1% (inactive) | 66% (inactive) | 32.4% (inactive) | 33.6% | 66% | -3.92% (inactive) | -1.48% (inactive)
